The record followed here is ChEMBL document CHEMBL2177004, “Synthesis and SAR of b-annulated 1,4-dihydropyridines define cardiomyogenic compounds as novel inhibitors of TGFβ signaling” (J Med Chem, 2012).

pIC50: −log10 of the molar value. Active and inactive are the calls of the source. No cut-off for these calls is given here.

A word on the inhibition: it is the relative decrease from the control value, in per cent. The pIC50 is the negative decadic logarithm of the IC50, by convention in mol/L.

The target of assay [1] is T1, Activin receptor type-1C (Homo sapiens) (UniProt Q8NER5).
T1 sequence (whole entry): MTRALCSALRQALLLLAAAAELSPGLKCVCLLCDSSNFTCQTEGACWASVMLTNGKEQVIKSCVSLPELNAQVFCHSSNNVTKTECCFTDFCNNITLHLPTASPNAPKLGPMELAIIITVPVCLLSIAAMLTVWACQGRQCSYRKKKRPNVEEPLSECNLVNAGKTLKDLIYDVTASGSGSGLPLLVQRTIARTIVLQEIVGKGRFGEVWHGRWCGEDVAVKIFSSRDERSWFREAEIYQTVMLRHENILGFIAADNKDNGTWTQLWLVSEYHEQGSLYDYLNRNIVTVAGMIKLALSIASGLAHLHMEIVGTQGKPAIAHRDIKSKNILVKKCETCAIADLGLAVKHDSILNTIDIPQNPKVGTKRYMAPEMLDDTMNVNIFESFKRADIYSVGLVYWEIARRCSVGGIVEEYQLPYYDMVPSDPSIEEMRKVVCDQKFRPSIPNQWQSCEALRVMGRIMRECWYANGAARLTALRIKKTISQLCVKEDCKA
The following applies: 2.5 uM.

For assay [2], the target named is T2, Activin receptor type-1B (Homo sapiens) (UniProt P36896).
T2 sequence (whole entry): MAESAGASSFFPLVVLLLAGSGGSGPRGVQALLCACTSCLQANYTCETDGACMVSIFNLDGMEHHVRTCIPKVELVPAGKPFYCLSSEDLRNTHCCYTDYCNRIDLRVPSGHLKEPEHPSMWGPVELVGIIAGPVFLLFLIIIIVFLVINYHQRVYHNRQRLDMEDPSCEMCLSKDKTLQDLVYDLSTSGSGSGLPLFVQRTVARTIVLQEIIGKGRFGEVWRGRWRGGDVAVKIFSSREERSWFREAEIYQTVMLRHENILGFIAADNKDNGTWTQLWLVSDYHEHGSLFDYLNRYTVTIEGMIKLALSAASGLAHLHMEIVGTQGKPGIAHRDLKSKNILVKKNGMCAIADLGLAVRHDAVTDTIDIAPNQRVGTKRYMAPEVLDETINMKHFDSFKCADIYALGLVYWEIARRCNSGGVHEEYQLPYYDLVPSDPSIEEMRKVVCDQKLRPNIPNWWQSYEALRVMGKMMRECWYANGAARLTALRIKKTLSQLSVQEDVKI
To be noted: 2.5 uM.

Another assay addresses TGF-beta receptor type-2 (Homo sapiens, UniProt P37173). The assay can be described thus: Inhibition of TGBR2 signaling in human HEK293T cells assessed as inhibition of SMAD activation after 2 to 22 hrs by dual Luciferase Assay. The assay is classed as cell-based, HEK-293T.
For the next assay, the system named is HEK-293T. Kind of assay: Inhibition of Activin receptor signaling in activin A-stimulated human HEK293T cells assessed as inhibition of SMAD activation at 2.5 uM after 2 to 22 hrs by dual Luciferase Assay. The assay is classed as cell-based. The method, boiled down: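 HEK-293T cells bulk co-transfected with an SBE-4–firefly luciferase reporter and a TK-driven Renilla plasmid for normalization, in DMEM with 2% FBS. After 12–14 h, cells were replated at 25,000/well in DMEM with 1% FBS and rested 2 h. Compound was then added with Activin A (10 ng/mL) for 20–22 h. Dual luciferase read-out was compared with DMSO, run in triplicate, with ≥2 independent experiments.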

Assay [3] can be described thus: Inhibition of calcium transients in mouse HL-1 cells after 10 mins using Fluo-4 by fluorescene assay. The assay is classed as functional. Summed up: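 HL-1 murine atrial cells plated at 25,000/well on gelatin (0.02%)/fibronectin (5 μg/mL) in Claycomb medium with 10% FBS and 0.1 mM norepinephrine. Loaded with Hoechst 33342 and Fluo-4 for 30 min at 37 °C, then 30 min at room temperature. Washed with Tyrode's (pH 7.4); compound in Tyrode's 10 min at room temperature. 10 s videos at 33 frames/s; kinetic parameters from image analysis.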

Assay [4] has as its system CGR8. The assay can be described thus: Promotion of cardiogenesis in mouse CGR8 cells carrying Myh6-GFP compound treated at 2.5 uM on days 3 to 5 measured on day 10 post differentiation by GFP reporter assay. The assay is classed as functional, cell-based. Summed up: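 CGR8 mESCs carrying a Myh6 (α-MHC)-GFP reporter seeded in LIF-free high-glucose DMEM with 10% FBS to differentiate. Compound given on days 3–5; α-MHC-GFP fluorescence quantified by high-content imaging on day 10. Data normalized at lower concentrations.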

The next assay concerns J1 (Mus musculus). Kind of assay: Inhibition of mesoderm formation in mouse J1 cells carrying brachyury/T-GFP compound treated on day 1 measured on day 4 of differentiation by flow cytometry. Background: A flow cytometer gives signals particle by particle.
For assay [5], the system named is CGR8. The assay can be described thus: Inhibition of cardiogenesis in mouse CGR8 cells carrying Myh6-GFP compound treated at high concentration on days 3 to 5 measured on day 10 post differentiation by GFP reporter assay. The assay is classed as functional, cell-based. Summed up: (§1)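 Differentiation used CGR8 mESCs carrying a Myh6 (α-MHC)-GFP reporter, seeded in LIF-free high-glucose DMEM with 10% FBS. Compound was given on days 3–5 of differentiation. α-MHC-GFP fluorescence was quantified by high-content imaging on day 10, and data were normalized.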

For assay [6], the system named is CGR8. The assay can be described thus: Promotion of cardiogenesis in mouse CGR8 cells carrying Myh6-GFP compound treated at 5 uM on days 3 to 5 measured on day 10 post differentiation by GFP reporter assay. The assay is classed as functional, cell-based. The method, boiled down:
as §1
Background: Reporter assays use an easily measured gene product as a stand-in for the process of interest.

The subject of assay [7] is CGR8. Kind of assay: Promotion of cardiogenesis in mouse CGR8 cells carrying Myh6-GFP compound treated at 1 to 5 uM on days 3 to 5 measured on day 10 post differentiation by GFP reporter assay. The class given is functional, cell-based. Summed up: as §1

Sequence of TGF-beta receptor type-2 (P37173 whole entry): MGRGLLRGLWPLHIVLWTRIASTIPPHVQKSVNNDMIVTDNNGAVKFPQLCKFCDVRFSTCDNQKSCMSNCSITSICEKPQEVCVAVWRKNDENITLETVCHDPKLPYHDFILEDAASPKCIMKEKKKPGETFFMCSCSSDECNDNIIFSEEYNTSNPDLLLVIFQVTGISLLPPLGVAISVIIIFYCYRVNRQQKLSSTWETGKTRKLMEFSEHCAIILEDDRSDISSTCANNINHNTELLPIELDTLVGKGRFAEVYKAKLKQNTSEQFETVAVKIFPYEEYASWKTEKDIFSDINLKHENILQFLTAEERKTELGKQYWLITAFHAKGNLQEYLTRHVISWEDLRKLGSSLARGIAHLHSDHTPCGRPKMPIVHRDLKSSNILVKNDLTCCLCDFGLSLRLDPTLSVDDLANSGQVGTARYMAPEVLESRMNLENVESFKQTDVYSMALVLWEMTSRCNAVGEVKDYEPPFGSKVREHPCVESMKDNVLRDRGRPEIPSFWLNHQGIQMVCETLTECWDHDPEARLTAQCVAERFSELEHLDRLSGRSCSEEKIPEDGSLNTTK

As for `NC(=O)c1ccc(-c2nc(-c3ccccn3)c(-c3ccc4c(c3)OCO4)[nH]2)cc1`, the inhibition in assay [1] and in [2] was 99% each time. As to `CCOC(=O)C1=C(C)NC2=C(C(=O)CC(C)(C)C2)C1c1ccc(-c2ccccc2)cc1` (racemic) [listing 1 of 2 here], the negative-log IC50 (pIC50) on TGF-beta receptor type-2 is 6.07. With `CCOC(=O)C1=C(C)NC2=C(C(=O)CC(C)(C)C2)C1c1ccc(-c2ccccc2)cc1` (racemic) [listing 2 of 2 here], in the assay with HEK-293T, the inhibition was found to be 51%. As to `COC(=O)C1=C(C)NC2=C(C(=O)CC(C)(C)C2)C1c1cccc(-c2ccc3[nH]ccc3c2)c1` (racemic), in the assay on HEK-293T, the inhibition was found to be 24%.

As to `CCCC1CC(=O)C2=C(C1)NC(C)=C(C(=O)OC)C2c1ccc(-c2ccccc2)cc1` (single isomer, unassigned; (+)) [listing 1 of 2 here], the “inhibition (INH)” value in [3] stood at 58%. Turning to `CCCC1CC(=O)C2=C(C1)NC(C)=C(C(=O)OC)C2c1ccc(-c2ccccc2)cc1` (single isomer, unassigned; (+)) [listing 2 of 2 here], the result in the assay with CGR8 [4] was Active. Moreover, the inhibition result in the assay on J1 (Mus musculus) was “Active”. Regarding `COC(=O)C1=C(C)NC2=C(C(=O)CC(C)(C)C2)C1c1cccc(-c2ccc3[nH]ccc3c2)c1` (single isomer, unassigned; (+)), the inhibition in the assay on HEK-293T is 55%. Also, the inhibition result with J1 (Mus musculus) was “Active”.

Consider `CCCC1CC(=O)C2=C(C1)NC(C)=C(C(=O)OC)C2c1ccc(-c2ccccc2)cc1` (single isomer, unassigned; (-)) [listing 1 of 2 here], for which the “inhibition (INH)” value in [3] came to 85%.

As for `CCCC1CC(=O)C2=C(C1)NC(C)=C(C(=O)OC)C2c1ccc(-c2ccccc2)cc1` (single isomer, unassigned; (-)) [listing 2 of 2 here], the outcome in the assay on CGR8 [4] was inactive. In addition, the inhibition entry with J1 (Mus musculus) is “Active”.

For `COC(=O)C1=C(C)NC2=C(C(=O)CC(C)(C)C2)C1c1cccc(-c2ccc3[nH]ccc3c2)c1` (single isomer, unassigned; (-)), the inhibition in the assay with HEK-293T came to 68%. `CCOC(=O)C1=C(C)NC2=C(C(=O)CC(C)(C)C2)C1c1ccc(-c2ccccc2)cc1` (stereo in doubt; (+)1) [listing 1 of 2 here]: the “inhibition (INH)” value in assay [3] is 44%. Besides, the pIC50 on TGF-beta receptor type-2 is 6.34. Turning to `CCOC(=O)C1=C(C)NC2=C(C(=O)CC(C)(C)C2)C1c1ccc(-c2ccccc2)cc1` (stereo in doubt; (+)1) [listing 2 of 2 here], the inhibition result in the assay with CGR8 [5] was “Dose-dependent effect”; in the assay with HEK-293T, 49%. The outcome with CGR8 [6] and in the assay on CGR8 [7] was Active. For the same compound, the inhibition entry in the assay with J1 (Mus musculus) is “Active”. In the case of `CCOC(=O)C1=C(C)NC2=C(C(=O)CC(C)(C)C2)C1c1ccc(-c2ccccc2)cc1` (stereo in doubt; (-)1) [listing 1 of 2 here], the “inhibition (INH)” value in assay [3] came out at 87%. For the same compound, the negative-log IC50 (pIC50) on TGF-beta receptor type-2 is 5.16. In the case of `CCOC(=O)C1=C(C)NC2=C(C(=O)CC(C)(C)C2)C1c1ccc(-c2ccccc2)cc1` (stereo in doubt; (-)1) [listing 2 of 2 here], in the assay with HEK-293T, the inhibition amounted to 41%. Further, the result in the assay with CGR8 [7] was Active. The inhibition result with J1 (Mus musculus) was “Active”.

Take `COC(=O)C1=C(C)NC(C)=C(C(=O)OC)C1c1ccccc1[N+](=O)[O-]` [NIFEDIPINE]: the “inhibition (INH)” value in [3] stood at 66%.
